A short description of experiment [1]: inhibitors of TNFa-induced NFkB p65 translocation, primary screen, imaging, HUVEC, MLSMR starter and 10KST1 sets (AID 438;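 active = inhibition above 20% together with a positive visual image hit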;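 also: compound added about 3h40 before a 20 min TNFalpha stimulation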;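 as to inhibition: signal is the nuclear over cytoplasmic p65 intensity ratio per well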). The note with it: HUVEC TNFa-induced p65 nuclear translocation; cell count: measured here: nuclei count (cytotoxicity indicator), at 2.08 µM; inhibition: at 2 µM, stronger effect = higher value, 0% TNFa-plus-vehicle, 100% no-TNFa wells.
Experiment [2] in a line: endothelial E-selectin expression blockers – imaging, HUVEC, immunofluorescence, MLSMR starter and 10KST1 sets, primary screen (AID 487;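 active = visually confirmed hit in the image check and inhibition above 20%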;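 as to inhibition: signal is fraction of cell area covered by stained E-selectin grains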;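 as to nuclei count: 100% = median nuclei count of all wells on the same plate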). To be noted: HUVEC TNFalpha-induced E-selectin immunofluorescence imaging, at 2 µM; inhibition: stronger effect = higher value; nuclei count: measured here: cell number, toxicity.
The nature of experiment [3]: Primary imaging screen for DUSP6 inhibitors that restore phospho-Erk in transfected HeLa cells, chemical complementation (AID 609;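 active = compounds giving at least 50% inhibition in the cell-based MKP-3 phosphatase rescue imaging test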;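 as to inhibition: phospho-Erk level distribution per well compared with pooled transfected vehicle control wells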). To be noted: HeLa MKP-3 transfected, phospho-Erk imaging KS statistic, at 10 µM, cells stimulated with TPA for 15 min.
In experiment [4] the target is Dual specificity protein phosphatase 6 (Homo sapiens) (UniProt Q16828). The description is as above. The note with it: HeLa MKP-3 transfected, phospho-Erk imaging KS statistic; at 10 µM; stronger effect = higher value; cells stimulated with TPA for 15 min.
The target in experiment [5] is Voltage-gated potassium channel subunit beta-2 (Rattus norvegicus) (UniProt P62483). The experiment in a line: inhibitors of rat Kvbeta2 reductase activity – biochemical, NADPH fluorescence, primary screen (AID 622;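 active = fluorescence slope higher than the sample average by over 3 SD, cut at about -0.22 in these data, passing the limit was not always enough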;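 also: slope of raw intensity against log time taken from 70 to 1610 s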). To be noted: recombinant KvBeta, 4-cyanobenzaldehyde reduction, at 10 µM, stronger effect = higher value.
For experiment [6] the target is unchanged. The experiment in a line: enhancers of rat Kvbeta2 NADPH turnover – biochemical, NADPH fluorescence, primary screen (AID 623;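 active = NADPH fluorescence slope more negative than the mean of all samples by about 3 SD, 99.7% confidence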;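 also: fluorescence intensity change per second fitted from 20 to 320 s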). To be noted: Recombinant KvBeta, NADPH fluorescence decrease slope, 10 min; at 10 µM; stronger effect = lower value.
Experiment [7] addresses Muscarinic acetylcholine receptor M4 (Homo sapiens) (UniProt P08173). Nature of the experiment: M4-linked GIRK flux change, two-sided – cell-based, HEK293 M4/GIRK, thallium flux, BTC-AM, M4 allosteric agonist project, primary screen (AID 625).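 Also: thallium influx through GIRK channels coupled to M4 in HEK293 cells with BTC-AM dye.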 The note with it: at 10 µM, actives lie on both sides. A digest of the protocol:
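Material – HEK293 cells with M4 receptor and GIRK channels · Buffer or medium – pH 7.3 thallium assay buffer · Doses – one dose, 10 µM final · Timing – cells overnight at 37 °C, BTC-AM loading 1 h, reads 2 min total · Measured by – kinetic fluorescence with BTC-AM dye · Controls – carbachol and DMSO controls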

A short description of experiment [8]: inhibitors of larval lipid processing in zebrafish, primary screen, whole organism, PED6 fluorescence, gall bladder and intestine (AID 686;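 active = a full or partial loss of lipid-probe fluorescence in the fish gall bladder, intestine or both, judged by eye; inactive = no fluorescence loss, or compound toxic to the fish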;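 also: larvae 5 to 7 days old with five fish per well; signal comes from phospholipase A2 cleavage of quenched PED6 carried via bile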). The note with it: Zebrafish larvae PED6 lipid processing, fluorescence scoring; screened at 20 µM (by protocol). A digest of the protocol: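 system = live zebrafish larvae aged 5-7 days, whole organism | probe or stimulus = ingested quenched lipid PED6 at 100 nM | doses = 20 µM single dose | timing = overnight exposure | detection = fluorescence microscopy with visual scoring of gall bladder and intestine | read-out = visual per-well fluorescence inhibition score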

Experiment [9] can be described thus: loss of swimming-algae plug formation – whole organism, Chlamydomonas reinhardtii, WT vs cilia-less mutant, absorbance, 96-well, primary screen (AID 463189;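 active = inhibition at or above 50% relative to wild type and mutant plate controls; inactive = inhibition below 50%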;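 also: 0% = wild type cc124 cells in DMSO and 100% = ciliumless bld1 mutant cells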). The note with it: Chlamydomonas reinhardtii gravitaxis, OD600 absorbance, 2 days; at 10 µM; stronger effect = higher value.
[10] abbreviates: measured here: cell density z-score.
The mark [11] stands for this setting: measured here: nuclear c-Myc green intensity z-score.
Setting [12] is: measured here: nuclear pErk red intensity z-score, stronger effect = higher value.

Broadly, the inhibition is the relative decrease from the control value, in per cent.

The structures appear in SMILES notation. Calls of active or inactive are those of the source.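 The calls were made as follows, unless noted: active = fluorescence slope after compound addition differing from the mean of all tested samples at 99.7% confidence, mostly higher but some lower; inactive = the rest.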

Muscarinic acetylcholine receptor M4 (Homo sapiens), sequence (P08173 whole entry, looked up): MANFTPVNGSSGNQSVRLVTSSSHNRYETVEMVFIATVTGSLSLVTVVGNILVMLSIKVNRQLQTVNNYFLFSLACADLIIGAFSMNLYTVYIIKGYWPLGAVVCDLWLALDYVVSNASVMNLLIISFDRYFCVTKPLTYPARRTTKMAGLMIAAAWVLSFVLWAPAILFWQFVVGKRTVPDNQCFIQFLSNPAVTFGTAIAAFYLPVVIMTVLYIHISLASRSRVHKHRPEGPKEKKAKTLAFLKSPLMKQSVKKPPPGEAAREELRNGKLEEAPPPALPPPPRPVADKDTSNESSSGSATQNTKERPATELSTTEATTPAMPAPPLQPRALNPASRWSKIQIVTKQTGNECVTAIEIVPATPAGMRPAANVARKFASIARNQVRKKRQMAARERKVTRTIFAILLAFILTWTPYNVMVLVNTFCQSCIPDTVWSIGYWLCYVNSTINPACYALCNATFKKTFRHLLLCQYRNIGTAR
Dual specificity protein phosphatase 6 (Homo sapiens), sequence (Q16828 whole entry, looked up): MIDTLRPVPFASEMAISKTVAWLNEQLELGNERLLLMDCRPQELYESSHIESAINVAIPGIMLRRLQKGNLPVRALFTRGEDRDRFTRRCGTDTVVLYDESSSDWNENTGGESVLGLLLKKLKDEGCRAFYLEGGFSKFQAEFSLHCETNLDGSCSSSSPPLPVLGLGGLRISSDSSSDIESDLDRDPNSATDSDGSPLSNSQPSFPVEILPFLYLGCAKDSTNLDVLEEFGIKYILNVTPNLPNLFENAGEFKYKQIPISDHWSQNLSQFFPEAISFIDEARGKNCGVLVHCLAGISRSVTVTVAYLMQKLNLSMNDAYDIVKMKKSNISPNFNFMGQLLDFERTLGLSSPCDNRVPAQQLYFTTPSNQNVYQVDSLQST
Voltage-gated potassium channel subunit beta-2 (Rattus norvegicus), sequence (P62483 whole entry, looked up): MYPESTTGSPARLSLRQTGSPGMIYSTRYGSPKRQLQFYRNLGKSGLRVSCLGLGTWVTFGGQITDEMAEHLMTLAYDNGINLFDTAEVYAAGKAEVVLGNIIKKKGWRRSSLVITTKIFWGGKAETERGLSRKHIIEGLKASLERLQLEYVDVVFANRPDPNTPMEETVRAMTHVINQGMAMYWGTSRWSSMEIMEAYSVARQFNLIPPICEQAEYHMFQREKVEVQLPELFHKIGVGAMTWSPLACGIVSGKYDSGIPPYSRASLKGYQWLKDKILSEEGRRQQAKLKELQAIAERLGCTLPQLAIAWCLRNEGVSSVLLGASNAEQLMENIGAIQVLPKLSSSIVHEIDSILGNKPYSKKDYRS

Consider `O=c1[nH]cnc2c1cnn2Cc1ccccc1`, for which the cell count in experiment [1] stood at 509. Moreover, the inhibition was -2.1% (inactive) in experiment [1], -58.3% (inactive) in [2], -3.97% (inactive) in experiment [4] and -9.15% (inactive) in experiment [9]. Also, the nuclei count in [2] stood at 145%. Besides, the z-score is 0.233 in experiment [3] (setting [10]), -0.586 in experiment [3] (setting [11]) and 0.288 in experiment [3] (setting [12]). For the same compound, the figures for the fluorescence slope in experiment [5] and in experiment [7] were -0.354 (inactive) and 0.00657 (inactive), respectively. For the same compound, the NADPH fluorescence slope in experiment [6] was -5.1e-05 (inactive). Further, the call in experiment [8] was inactive.

With `O=C1c2ccccc2C(=O)N1CC1c2ccccc2CCN1C(=O)N1CCOCC1` (centres undefined), in [1], the cell count is 775. Moreover, the inhibition is -4.1% (inactive) in experiment [1], -16.4% (inactive) in [2], 1.98% (inactive) in experiment [4] and -3.71% (inactive) in [9]. Also, in experiment [2], the nuclei count worked out at 202%. Besides, the values for the z-score in experiment [3] (setting [10]), in experiment [3] (setting [11]) and in experiment [3] (setting [12]) were 0.51, 1.63 and 0.969, respectively. Further, the results for the fluorescence slope in experiment [5] and in experiment [7] were -0.485 (inactive) and 0.0053 (inactive), respectively. Besides, the NADPH fluorescence slope in experiment [6] is -4.9e-05 (inactive). Moreover, the result in [8] was inactive.

As to `O=C(c1ccc(=O)oc1)N1CCN(C(c2ccccc2)c2ccccc2)CC1`, the cell count in experiment [1] is 630. Besides, the inhibition was -3.2% (inactive) in [1], -22.1% (inactive) in experiment [2], -3.95% (inactive) in [4] and 4.32% (inactive) in experiment [9]. Also, the nuclei count in [2] is 168%. Also, the z-score in [3] (setting [10]) is -0.99; in [3] (setting [11]) it was 0.461; in experiment [3] (setting [12]) it was 1.67. Further, the fluorescence slope is -0.474 (inactive) in experiment [5] and 0.00524 (inactive) in experiment [7]. In addition, the NADPH fluorescence slope in [6] was -7.6e-05 (inactive). Moreover, in experiment [8], the outcome was inactive.

Take `CC(NC(=O)c1ccc(=O)oc1)c1ccccc1` (centres undefined): the cell count in [1] is 544. In addition, the inhibition is 4.1% (inactive) in experiment [1], 56.8% (inactive) in experiment [2], 13.9% (inactive) in experiment [4] and 6.14% (inactive) in [9]. The compound further showed a nuclei count in experiment [2] of 167%. Also, the z-score in experiment [3] (setting [10]) is -0.00091; in experiment [3] (setting [11]) it was 1.16; in experiment [3] (setting [12]), 1.91. Also, the fluorescence slope is -0.409 (inactive) in experiment [5] and 0.00521 (inactive) in experiment [7]. The NADPH fluorescence slope in experiment [6] is -5.3e-05 (inactive). In [8], the call was inactive.

As to `O=C(NCc1ccccn1)c1coc(=O)c(Br)c1`, the cell count in experiment [1] worked out at 542. For the same compound, the inhibition in [1] was -1% (inactive); in [2], 22.6% (inactive); in experiment [4], 9.61% (inactive); in experiment [9], 10.6% (inactive). For the same compound, the nuclei count in [2] was 119%. Besides, the z-score in experiment [3] (setting [10]) was -0.164; in experiment [3] (setting [11]) it was 0.668; in [3] (setting [12]), -0.53. Besides, the fluorescence slope in experiment [5] is -0.481 (inactive); in experiment [7], 0.00581 (inactive). In addition, in experiment [6], the NADPH fluorescence slope was -4e-05 (inactive). For the same compound, the compound was called inactive in experiment [8].

On to `CC12CCC(=O)N1c1c(sc3nc(N4CCOCC4)c4c(c13)CCCC4)C(=O)N2` (centres undefined), for which, in experiment [1], the cell count stood at 363. Besides, the inhibition was 1.4% (inactive) in experiment [1], -105% (inactive) in experiment [2], 5.42% (inactive) in [4] and 26.7% (inactive) in experiment [9]. This compound gave a nuclei count in [2] of 122%. In addition, the z-score in experiment [3] (setting [10]) is -0.444; in experiment [3] (setting [11]) it was 1.24; in experiment [3] (setting [12]), 0.642. For the same compound, the fluorescence slope was -0.316 (inactive) in [5] and 0.00445 (inactive) in experiment [7]. Moreover, in experiment [6], the NADPH fluorescence slope was -5.5e-05 (inactive). In [8], the compound was called inactive.

`COCCNc1nc2c(c(=O)n(C)c(=O)n2C)n1Cc1cccc(C(F)(F)F)c1`: the cell count in [1] worked out at 698. Moreover, the inhibition in experiment [1] was 3% (inactive); in [2], -94.2% (inactive); in experiment [4] it was 7.93% (inactive); in experiment [9], 36.2% (inactive). The same compound gave a nuclei count in experiment [2] of 95.8%. In addition, the results for the z-score in experiment [3] (setting [10]), in experiment [3] (setting [11]) and in experiment [3] (setting [12]) were 0.711, -1.37 and -0.346, respectively. In addition, the figures for the fluorescence slope in [5] and in experiment [7] were -0.559 (inactive) and 0.00743 (inactive), respectively. In addition, the NADPH fluorescence slope in [6] is -8e-05 (inactive). For the same compound, in [8], the compound was called inactive.

On to `CC1(C)C2CCC1(C)C(OC(=O)CC(=O)O)C2` (centres undefined), for which, in [1], the cell count is 566. The inhibition in experiment [1] was -2% (inactive); in experiment [2], -63.5% (inactive); in experiment [4], 1.98% (inactive); in [9], 5.19% (inactive). The nuclei count in [2] was 143%. Moreover, the results for the z-score in [3] (setting [10]), in experiment [3] (setting [11]) and in experiment [3] (setting [12]) were 0.899, -0.605 and 0.67, respectively. The fluorescence slope in [5] is -0.382 (inactive); in experiment [7], 0.00679 (inactive). In addition, the NADPH fluorescence slope in experiment [6] is -4.1e-05 (inactive). Further, the compound was called inactive in [8].

For the compound `O=C1C(=O)N(Cc2cccnc2)C(c2ccccn2)/C1=C(/O)c1ccc(Br)cc1` (centres undefined), the cell count in experiment [1] is 486. Moreover, the inhibition in experiment [1] is -5.3% (inactive); in experiment [2] it was -24.5% (inactive); in experiment [4] it was 4.37% (inactive); in [9], -1.46% (inactive). Besides, the nuclei count in experiment [2] was 156%. The z-score in experiment [3] (setting [10]) is 1.28; in experiment [3] (setting [11]), -0.786; in experiment [3] (setting [12]), -0.613. The fluorescence slope was -0.457 (inactive) in experiment [5] and 0.00516 (inactive) in [7]. In experiment [6], the NADPH fluorescence slope was -4.3e-05 (inactive). Besides, the outcome in [8] was inactive.

For `C=C(C)CN(CC)CCC(=O)Nc1ccc(OC)cc1OC`, the cell count in [1] worked out at 486. Also, the inhibition in [1] is -7.5% (inactive); in experiment [2] it was -273% (inactive); in [4], -7.28% (inactive); in experiment [9] it was 11.3% (inactive). This compound came in with a nuclei count in experiment [2] of 172%. In addition, the z-score in experiment [3] (setting [10]) is -0.562; in experiment [3] (setting [11]), 0.149; in [3] (setting [12]), 0.762. The fluorescence slope in experiment [5] was -0.424 (inactive); in experiment [7], 0.0048 (inactive). In [6], the NADPH fluorescence slope was -3.9e-05 (inactive). Besides, in experiment [8], the call was inactive.

Turning to `Cc1nc2c(o1)CCc1ccccc1C2N1CCN(C)CC1` (centres undefined), the cell count in experiment [1] was found to be 557. Besides, the inhibition in [1] is 1.3% (inactive); in [2], -37.3% (inactive); in experiment [4] it was 17.8% (inactive); in experiment [9], 29.5% (inactive). Further, the nuclei count in [2] was 103%. In addition, the z-score in experiment [3] (setting [10]) was 0.777; in [3] (setting [11]) it was -1.51; in [3] (setting [12]), 1.56. Also, the results for the fluorescence slope in experiment [5] and in [7] were -0.412 (inactive) and 0.00552 (inactive), respectively. In experiment [6], the NADPH fluorescence slope is -3.4e-05 (inactive). In addition, the compound was classed as inactive in experiment [8].

Turning to `CCCCOC(=O)c1ccc(NC(=O)CSc2nncn2C)cc1`, in experiment [1], the cell count was found to be 507. The inhibition is -8.4% (inactive) in experiment [1], -82.5% (inactive) in experiment [2], -0.624% (inactive) in experiment [4] and 5.5% (inactive) in experiment [9]. For the same compound, in experiment [2], the nuclei count came out at 168%. The results for the z-score in [3] (setting [10]), in experiment [3] (setting [11]) and in experiment [3] (setting [12]) were -0.268, -0.273 and 0.565, respectively. The results for the fluorescence slope in experiment [5] and in experiment [7] were -0.456 (inactive) and 0.00538 (inactive), respectively. For the same compound, the NADPH fluorescence slope in experiment [6] is -6.8e-05 (inactive). Besides, in experiment [8], the outcome was inactive.

On to `CC1(C)CC(=O)C(C=Nc2ccc(Cl)cn2)=C(O)C1`, for which the cell count in [1] turned out to be 493. Further, the inhibition in [1] was -2.2% (inactive); in experiment [2], -68.2% (inactive); in experiment [4], 15.9% (inactive); in [9], 35.7% (inactive). In [2], the nuclei count came to 114%. In addition, the z-score was 0.174 in experiment [3] (setting [10]), -1.57 in experiment [3] (setting [11]) and 0.727 in experiment [3] (setting [12]). Moreover, the fluorescence slope in experiment [5] is -0.464 (inactive); in experiment [7], 0.0108 (inactive). Further, the NADPH fluorescence slope in experiment [6] was -2.5e-06 (inactive). The result in experiment [8] was inactive.

Source of the values: PubChem BioAssay.
